This note sets out measurements from ChEMBL document CHEMBL4359814, “A Potent Isoprenylcysteine Carboxylmethyltransferase (ICMT) Inhibitor Improves Survival in Ras-Driven Acute Myeloid Leukemia” (J Med Chem, 2019).

Series [1] is described as follows: Drug level in NSG mouse plasma xenografted with human HL60 cells at 25 mg/kg, ip administered 5 days a week followed by 2 days interval for 15 days measured 2 hrs post-last dose by LC-MS/MS analysis. The format is ADME, organism-based. On the technique in general: A xenograft is tissue or cells of one species grown in another, often human tumour cells in immunodeficient mice.

For series [2], the target named is T1, Protein farnesyltransferase (Homo sapiens) (UniProt P49354+P49356). Briefly: Inhibition of FTase in human PC3 cells assessed as reduction in HDJ2 farnesylation at 10 uM measured after 24 hrs by Western blot analysis. The format is cell-based.
Series [3] is described as follows: Permeability of the compound. The format is ADME. The procedure, abridged: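 Parallel artificial membrane assay, expressed as percentage of compound passing through the membrane. Mean±SEM of at least two independent experiments in duplicate.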
The target of series [4] is Albumin (Homo sapiens, UniProt P02768). In words: Binding affinity to human serum albumin. In kind it is ADME. The following applies: for fraction unbound: human, human serum albumin, read-out: PB (converted).
Sequence of Albumin (P02768 whole entry, the tested form may be a part): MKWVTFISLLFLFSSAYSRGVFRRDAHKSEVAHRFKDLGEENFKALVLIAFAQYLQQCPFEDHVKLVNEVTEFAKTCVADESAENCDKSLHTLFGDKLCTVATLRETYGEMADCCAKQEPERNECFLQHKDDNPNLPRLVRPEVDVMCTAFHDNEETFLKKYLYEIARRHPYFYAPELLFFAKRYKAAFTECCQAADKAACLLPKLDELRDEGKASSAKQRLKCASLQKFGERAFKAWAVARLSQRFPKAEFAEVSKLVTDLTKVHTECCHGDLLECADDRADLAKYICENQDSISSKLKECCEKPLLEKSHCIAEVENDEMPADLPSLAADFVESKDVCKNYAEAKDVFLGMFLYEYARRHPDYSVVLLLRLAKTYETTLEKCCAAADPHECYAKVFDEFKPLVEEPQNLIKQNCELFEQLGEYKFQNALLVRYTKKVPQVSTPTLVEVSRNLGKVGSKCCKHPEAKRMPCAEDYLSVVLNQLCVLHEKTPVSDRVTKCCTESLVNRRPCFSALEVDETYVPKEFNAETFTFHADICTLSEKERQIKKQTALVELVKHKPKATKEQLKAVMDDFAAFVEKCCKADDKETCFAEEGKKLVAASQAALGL
Series [5] deals with Tyrosine-protein kinase Fyn (Homo sapiens) (UniProt P06241). Briefly: Effect on GFP-fused Fyn (unknown origin) transfected in human AD293 cells assessed as induction of Fyn mislocalization at 5 uM by laser confocal microscopic analysis. The format is cell-based.
Sequence of Tyrosine-protein kinase Fyn (Homo sapiens) (P06241 2-537 limits assumed): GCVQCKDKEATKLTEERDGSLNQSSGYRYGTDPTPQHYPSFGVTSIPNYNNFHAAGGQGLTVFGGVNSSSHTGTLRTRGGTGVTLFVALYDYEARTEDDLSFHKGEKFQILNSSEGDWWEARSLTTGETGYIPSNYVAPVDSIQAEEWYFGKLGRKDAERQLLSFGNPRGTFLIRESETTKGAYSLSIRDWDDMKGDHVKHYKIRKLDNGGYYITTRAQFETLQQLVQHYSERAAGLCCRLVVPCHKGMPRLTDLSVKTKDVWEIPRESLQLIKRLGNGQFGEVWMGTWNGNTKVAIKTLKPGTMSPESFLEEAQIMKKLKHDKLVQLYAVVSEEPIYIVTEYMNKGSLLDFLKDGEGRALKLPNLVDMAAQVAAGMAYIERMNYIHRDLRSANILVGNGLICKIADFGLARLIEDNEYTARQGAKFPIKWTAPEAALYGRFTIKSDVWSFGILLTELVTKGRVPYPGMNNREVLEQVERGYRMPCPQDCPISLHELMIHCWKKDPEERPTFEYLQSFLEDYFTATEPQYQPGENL
Series [6] concerns the target T2, CAAX prenyl protease 2 (Homo sapiens, UniProt Q9Y256).
T2 sequence (Q9Y256 whole entry): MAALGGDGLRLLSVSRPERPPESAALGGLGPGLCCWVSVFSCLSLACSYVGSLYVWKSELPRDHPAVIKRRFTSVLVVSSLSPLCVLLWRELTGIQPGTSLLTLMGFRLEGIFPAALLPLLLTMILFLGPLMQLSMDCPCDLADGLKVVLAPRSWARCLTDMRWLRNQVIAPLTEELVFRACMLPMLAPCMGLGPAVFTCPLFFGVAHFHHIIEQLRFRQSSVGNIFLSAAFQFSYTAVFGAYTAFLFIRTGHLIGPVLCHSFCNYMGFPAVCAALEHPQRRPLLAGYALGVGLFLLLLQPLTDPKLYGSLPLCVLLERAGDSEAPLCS
In words: Inhibition of Rce1 in human PC3 cells at 10 uM using KSKTKC(f)VI as substrate measured after 24 hrs by LC-MS/MS analysis. The format is cell-based. In a few lines: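 PC-3 cells were incubated ±10 μM compound for 24 h and homogenised in 100 mM HEPES pH 7.5, 5 mM MgCl2, 0.5% NP-40. Homogenate, 0.2 mg, was reacted with 250 μM KSKTKC(f)VI for 60 min at 37 °C. Reactions were stopped with ice-cold acetonitrile, and the M+2/2 ion was followed by HPLC-MS/MS.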

The nature of series [7]: Drug level in NSG mouse plasma at 25 mg/kg, ip measured after 1 hr by LC-MS/MS analysis. The format is ADME, organism-based. In a few lines: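 8-week female mice received a single 25 mg/kg ip dose. Blood was taken by cardiac puncture at set time points (n=3 per point), clotted 30 min at rt and centrifuged. Serum was extracted with cold acetonitrile, filtered, and analysed by LC-MS/MS on a C18 column using positive ESI and MRM transition 423.50 > 289.05.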

Series [8] can be described thus: […] at 25 mg/kg, ip measured up to 6 hrs by LC-MS/MS analysis. The format is ADME, organism-based. The following applies: NSG, mouse, plasma.
In series [9] the target is Protein-S-isoprenylcysteine O-methyltransferase (Homo sapiens) (UniProt O60725). In words: Inhibition of recombinant human ICMT expressed in Sf9 insect cell membranes at 50 uM using biotin-farnesyl-L-cysteine as substrate preincubated for 15 mins followed by substrate addition and measured after 30 mins by scintillation counting analysis relative to control.
Sequence of Protein-S-isoprenylcysteine O-methyltransferase (Homo sapiens) (O60725 whole entry, the tested form may be a part): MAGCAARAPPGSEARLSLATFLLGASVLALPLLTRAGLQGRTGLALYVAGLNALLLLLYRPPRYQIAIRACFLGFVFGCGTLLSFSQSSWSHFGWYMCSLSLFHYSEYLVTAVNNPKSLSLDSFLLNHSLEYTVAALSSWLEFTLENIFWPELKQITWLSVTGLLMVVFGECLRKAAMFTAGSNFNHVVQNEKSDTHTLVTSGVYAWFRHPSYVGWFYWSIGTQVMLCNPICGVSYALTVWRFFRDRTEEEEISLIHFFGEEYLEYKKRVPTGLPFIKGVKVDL
For series [10], the species on record is Homo sapiens. Briefly: Inhibition of GGTase in human PC3 cells assessed as reduction in Rap1A geranylgeranylation at 1 uM measured after 24 hrs by Western blot analysis. In kind it is cell-based. (Immunoblotting shows a protein as a band on a membrane.)
In series [11] the target is T1, Protein farnesyltransferase (Homo sapiens). Conditions: 1 uM.
The species entered for series [12] is Homo sapiens. Briefly: Inhibition of GGTase in human PC3 cells assessed as reduction in Rap1A geranylgeranylation at 10 uM measured after 24 hrs by Western blot analysis. The format is cell-based.
The subject of series [13] is MIA PaCa-2. In words: Induction of apoptosis in human MIAPaCa2 cells assessed as increase in sub-G0/G1 population at 50 uM measured after 24 hrs by propidium iodide staining based flow cytometry. The format is functional, cell-based. A general note: A flow cytometer gives signals particle by particle.
In series [14] the target is Protein-S-isoprenylcysteine O-methyltransferase (Homo sapiens) (UniProt O60725). In words: Inhibition of ICMT in human AD293 cells transfected GFP-fused K-Ras4A assessed as induction of K-Ras4A mislocalization at 5 uM by laser scanning confocal microscopic analysis. In kind it is cell-based. The procedure, abridged:
(§1)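 AD-293 cells were transiently transfected with GFP fusion plasmids of H-Ras, K-Ras4A, K-Ras4B or N-Ras. They were treated overnight with 5 μM compound or DMSO, then imaged live by laser scanning confocal microscopy. Three independent transfections were performed in triplicate.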

The subject of series [15] is PC-3. In words: Induction of autophagy in human PC3 cells assessed as increase in LC3 expression at 25 uM measured after 24 hrs by Western blot analysis. In kind it is functional, cell-based.
Series [16] concerns the target Protein-S-isoprenylcysteine O-methyltransferase (Homo sapiens) (UniProt O60725). In words: Inhibition of ICMT in human AD293 cells transfected GFP-fused K-Ras4B assessed as induction of K-Ras4B mislocalization at 5 uM by laser scanning confocal microscopic analysis. In kind it is cell-based. In a few lines: as §1
In series [17] the test system is PK9. Briefly: Induction of apoptosis in human PK9 cells assessed as increase in sub-G0/G1 population at 50 uM measured after 24 hrs by propidium iodide staining based flow cytometry. The format is functional, cell-based.
Series [18] deals with PC-3. In words: Induction of apoptosis in human PC3 cells assessed as increase in caspase 3 activity at 25 uM. The format is functional, cell-based.
The target of series [19] is Protein-S-isoprenylcysteine O-methyltransferase (Homo sapiens) (UniProt O60725). Briefly: Inhibition of ICMT in human AD293 cells transfected GFP-fused H-Ras assessed as induction of H-Ras mislocalization at 5 uM by laser scanning confocal microscopic analysis. In kind it is cell-based. The procedure, abridged:
as §1

In series [20] the test system is HuP-T4. Briefly: Induction of apoptosis in human HUPT4 cells assessed as increase in sub-G0/G1 population at 50 uM measured after 24 hrs by propidium iodide staining based flow cytometry. In kind it is functional, cell-based.
Series [21] has as its system PANC-1. In words: Induction of apoptosis in human PANC1 cells assessed as increase in sub-G0/G1 population at 50 uM measured after 24 hrs by propidium iodide staining based flow cytometry. In kind it is functional, cell-based.
In series [22] the target is Protein-S-isoprenylcysteine O-methyltransferase (Homo sapiens) (UniProt O60725). Briefly: Inhibition of ICMT in human AD293 cells transfected GFP-fused N-Ras assessed as induction of N-Ras mislocalization at 5 uM by laser scanning confocal microscopic analysis. The format is cell-based. The procedure, abridged:
as §1

For series [23], the system named is PC-3. In words: Induction of apoptosis in human PC3 cells assessed as increase in cleaved PARP expression at 25 uM measured after 24 hrs by Western blot analysis. The format is functional, cell-based.
In series [24] the test system is Capan-2. Briefly: Induction of apoptosis in human Capan2 cells assessed as increase in sub-G0/G1 population at 50 uM measured after 24 hrs by propidium iodide staining based flow cytometry. The format is functional, cell-based.
In series [25] the target is Protein-S-isoprenylcysteine O-methyltransferase (Homo sapiens) (UniProt O60725). Briefly: Inhibition of ICMT in human PC3 cells assessed as induction of mislocalization of endogenous Ras at 5 uM preincubated for 48 hrs followed by compound washout and subsequent compound addition measured after 72 hrs by Hoechst 33258 staining-based confocal microscopic analysis. The format is cell-based. The procedure, abridged: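 PC3 cells were seeded at 2×10^4 on poly-D-lysine coverslips for 24 h in RPMI with 10% FBS. They were treated with compound or DMSO for 120 h, with medium and compound renewed at 48 h. Cells were fixed in 4% PFA, permeabilised with Triton X-100, and stained with anti-Ras and a fluorescent secondary, with Hoechst for nuclei. Imaging used a 60X confocal objective, and membrane Ras signal was quantified.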

Each structure is given as a SMILES string. pKd: −log10 of the molar value. Active and inactive are the calls of the source. The calls are words filed in the database; no cut-off is given here.

In series [1], `CCCCCCCCN(CCC(=O)Nc1ccccc1)CCC(=O)Nc1ccccc1` displayed a concentration at 2 h of 736 nM. In [2], the inhibition entry is “inactive”. Besides, the permeability in [3] is recorded as 68%. Also, in series [4], the negative-log Kd (pKd) is 4.55 and the fraction unbound was 0.046. Also, in [5], the result was inactive. Besides, the “inhibition (INH)” value in series [6] was “Not Active”. The concentration at 1 h in series [7] was 1700 nM. The same molecule showed a concentration at 6 h in [8] of 480 nM.

As for `CCCCCCCCN(CCS(=O)(=O)N(C)c1ccccc1)CCS(=O)(=O)N(C)c1ccccc1`, the inhibition in [9] turned out to be 12%.

For the molecule `CCCCCCCCN(CCC(=O)Nc1ccccc1)CCC(=O)NC1CCCCC1`, the permeability in [3] is on record as 50%. Further, in series [4], the pKd is 5.52 and the fraction unbound was 0.005.

`CCCCCCCCN(CCC(=O)Nc1ccccc1)CCS(=O)(=O)Nc1ccccc1`: the inhibition in [9] is 22%.

On to `NC(=O)N1CCC(CC(=O)N2CCC([C@H]3c4ncc(Br)cc4CCc4cc(Cl)cc(Br)c43)CC2)CC1`, for which, in [10], the inhibition entry is “inactive”. In addition, the inhibition entry in series [11] is “Active”.

Regarding `COC(=O)[C@H](CC(C)C)NC(=O)c1ccc(NC[C@@H](N)CS)cc1-c1cccc2ccccc12`, the inhibition entry in series [2] is “inactive”. Also, in series [12], the inhibition result is “Active”.

As to `CCCCCCCCN(CCS(=O)(=O)Nc1ccccc1)CCS(=O)(=O)Nc1ccccc1`, the inhibition in [9] came to 34%.

`CCCCCCCCn1cc(CC(N)=O)c2cc(-c3cccc(C)c3)ccc21`: the outcome in [13], in series [15], in series [17], in [18], in [20] and in [21] was Active. Besides, the outcome in [23] and in series [24] was Active. Further, the inhibition result in series [14], in [16], in series [19], in [22] and in series [25] was “Active” throughout. In addition, in series [5], the result was inactive.

For `CCOCCOCCN(CCC(=O)Nc1ccccc1)CCC(=O)Nc1ccccc1`, in series [9], the inhibition came out at 15%.

`CCCCCCCCN(CCC(=O)Nc1ccccc1)CCS(=O)(=O)N(C)c1ccccc1`: the inhibition in [9] is 10%.

For `CCCCCCCCN(CCC(=O)Nc1ccccc1)CCC(=O)Nc1ccc(F)cc1`, in [3], the permeability is listed as 54%. In addition, in series [4], the pKd was 5.11 and the fraction unbound is 0.013.

The term inhibition denotes the percentage by which the read-out fell short of the control. For orientation: pKd means −log10 of the Kd, conventionally taken in molar units. A higher pKd goes with a low Kd.
